Reference: ChEMBL document CHEMBL3352416, “Discovery of carbohybrid-based 2-aminopyrimidine analogues as a new class of rapid-acting antimalarial agents using image-based cytological profiling assay” (J Med Chem, 2014)

Test system: Plasmodium falciparum
Experiment: Antimalarial activity against Plasmodium falciparum K1 by automated image mining based cytological profiling assay
Type: functional, organism-based
In short: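 Parasite cultures in 384-well format, read by automated imaging. Infected erythrocytes detected by DAPI nuclear staining against WGA-AlexaFluor 488 host-cell stain, and viability by Mitotracker Red CMXRos. Total culture parasitaemia quantified. EC50 given as mean±SD of two independent experiments, each in duplicate.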

| EC50 [nM] | Structure (SMILES) |
| --- | --- |
| 200 | COc1ccc(CO[C@@H]([C@H](O)COC(c2ccccc2)(c2ccccc2)c2ccccc2)[C@H](OCc2ccc(OC)cc2)c2cnc(N(C)C)nc2)cc1 |
| 559 | COc1ccc(CO[C@H]([C@H](O)COC(c2ccccc2)(c2ccccc2)c2ccccc2)[C@H](OCc2ccc(OC)cc2)c2cnc(N(C)C)nc2)cc1 |
| 478 | COc1ccc(CO[C@H]([C@H](O)COC(c2ccccc2)(c2ccccc2)c2ccccc2)[C@H](OCc2ccc(OC)cc2)c2cnn(C)c2)cc1 |
| 158 | COc1ccc(CO[C@H]([C@H](OCc2ccc(OC)cc2)c2cnn(C)c2)[C@@H](COC(c2ccccc2)(c2ccccc2)c2ccccc2)OS(C)(=O)=O)cc1 |
| 198 | COc1ccc(CO[C@@H]([C@H](OCc2ccc(OC)cc2)c2cnc(N(C)C)nc2)[C@@H](COC(c2ccccc2)(c2ccccc2)c2ccccc2)OS(C)(=O)=O)cc1 |
| 237 | COc1ccc(O[C@@H]([C@H](Oc2ccc(OC)cc2)c2cnn(C)c2)[C@@H](COC(c2ccccc2)(c2ccccc2)c2ccccc2)OS(C)(=O)=O)cc1 |
| 5030 | COc1ccc(CO[C@H]([C@H](OCc2ccc(OC)cc2)c2cnc(N(C)C)nc2)[C@@H](CO)OS(C)(=O)=O)cc1 |
